# RanGTP-Imp inh = inhibitors of RanGTP-importin-beta interaction, primary screen, biochemical, FRET, CFP-Ran, YFP-importin-beta, homogeneous | cell-free CFP-Ran/YFP-importin-beta FRET ratio | AID 2216 | 300,000 tested, 1.1% active | inhibition, % (test concentration not listed);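 active means more than half of the replicate wells show a fall in the fluorescence ratio signal beyond about 16%, limit read from the data, passing the limit was not always enough; inconclusive means exactly half of the replicate wells pass the set limit; inactive means fewer than half of replicates pass the limit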
# Hck Nef HTS = human Hck-Nef kinase inhibition. Recombinant Hck-YEEI plus Nef, Z-Lyte FRET kinase assay. inhibition, % at 20 µM. 220,000 tested, 0.68% active. AID 463187;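 active means Hck-Nef kinase inhibition above about 50%, limit read from the data; inactive means inhibition below that limit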
# Target sequence (P08631 whole entry, looked up): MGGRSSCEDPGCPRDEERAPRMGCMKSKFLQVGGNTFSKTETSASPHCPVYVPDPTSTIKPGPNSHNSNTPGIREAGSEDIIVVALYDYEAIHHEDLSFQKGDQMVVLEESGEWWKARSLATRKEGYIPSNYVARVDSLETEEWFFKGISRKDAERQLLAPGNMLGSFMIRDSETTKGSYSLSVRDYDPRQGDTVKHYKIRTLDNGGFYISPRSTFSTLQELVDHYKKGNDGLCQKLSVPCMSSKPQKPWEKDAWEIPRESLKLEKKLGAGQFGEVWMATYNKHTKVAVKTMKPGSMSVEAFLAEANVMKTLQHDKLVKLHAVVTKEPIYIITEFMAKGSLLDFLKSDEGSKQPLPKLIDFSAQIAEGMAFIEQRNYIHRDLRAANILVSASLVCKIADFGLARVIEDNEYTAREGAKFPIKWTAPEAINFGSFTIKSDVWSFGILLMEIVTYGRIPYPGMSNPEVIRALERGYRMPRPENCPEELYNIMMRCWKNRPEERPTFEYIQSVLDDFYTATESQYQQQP
# Runt-CBFb FRET = blocks binding of human RUNX1 Runt domain to CBFb; AID 1496; inhibition, % at 20 µM; Cerulean-Runt/Venus-CBFb FRET ratio 530/480, 1 h; Q01196+Q13951; 220,000 tested, 0.46% active;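 active means inhibition over about 50% at 20 µM in the single-dose screen, limit read from the data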
#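 Assay system: Cerulean-Runt domain / Medium: Tris 50 mM pH 7.5, KCl, K2SO4, 0.01% BSA / Timing: protein complex preformed 1 h, compound exposure 1 h, room temperature, dark / Measured by: FRET, excitation 422 nm, emission at 530 and 480 nm / Evaluation: loss of energy transfer signal / Control set: 5 µM unlabeled CBFb as full-inhibition high control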
# Runt-SMMHC FRET = inhibitors of human RUNX1 Runt domain binding to CBFb-SMMHC; 220,000 tested, 0.74% active; inhibition, % at 20 µM; Q01196+Q13951; Cerulean-Runt/Venus-CBFb-SMMHC FRET ratio 530/480, 1 h;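 active means mean inhibition across duplicate retests at 20 µM reaching about 50%, limit read from the data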;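 further: inhibitors lower the FRET ratio by blocking Runt binding to CBFb-SMMHC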
# pCIP destab = lowers stability of the mouse p/CIP coactivator protein; 290,000 tested, 0.01% active; decrease of EGFP signal, % at 10 µM; AID 1984; Q05BA5; F442A p/CIP-EGFP cells, EGFP fluorescence, 16 h;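 active means EGFP signal decrease of at least 30% at 10 µM or well 3 SD below plate mean, unless failing retest; inactive means the rest, including hits failing retest or dose response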
# Pemphigus Ab inh = blocks pemphigus antibody binding to human desmoglein-3; binding (percent of control), % at 10 µM; 310,000 tested, 0.48% active; DSG3-coupled beads, scFv-anti-DSG3-GFP binding, flow cytometry; hits give low values; AID 588358;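 active means binding more than 3 SD below its plate's average and above zero; inconclusive means below that plate limit but binding exactly zero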;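 further: hits lower antibody fragment binding to DSG3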
# Hck Nef conf = Hck-Nef kinase inhibition, confirmation | Recombinant Hck-YEEI:Nef, Z-Lyte FRET kinase assay | shares compounds with Hck Nef HTS | calls only at 10 µM | 1,300 tested, 28% active | AID 463188;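 active means average inhibition of at least 50%, with Z-scores no higher than 3 in both the phospho-tyrosine peptide and fluorescence counterscreens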
# Numbers stand for hits; n = inactive; u = inconclusive; x = no result shown; + = active, no number. Hits are enriched below; roughly 2.1% of the tested compounds scored in any of these assays.
SMILES,RanGTP-Imp inh,Hck Nef HTS,Runt-CBFb FRET,Runt-SMMHC FRET,pCIP destab,Pemphigus Ab inh,Hck Nef conf
CCN(CC)S(=O)(=O)c1ccc(OC)c(NC(=O)COc2ccccc2[N+](=O)[O-])c1,n,53,n,n,n,n,n
CCOC(=O)C1CCN(C(=O)CN2C(=O)CSc3ccc(S(=O)(=O)N4CCOCC4)cc32)CC1,n,x,x,x,n,u,x
Fc1ccc(N2N=C(c3cccs3)CC2c2ccccc2)cc1 (configuration not stated),n,56,59,91,n,n,n
CCCCCCc1cc2cc(C(=O)Nc3ccccc3)c(=O)oc2cc1O,117,72,113,58,n,n,n
Cc1cc(C)nc(N2CCCC(C(=O)NC(C)C)C2)n1 (configuration not stated),n,n,n,n,n,n,x
CCc1nnc(NC(=O)c2sc3nc4c(cc3c2N)CCCCC4)s1,u,n,n,x,n,n,x
COC(=O)CC1COc2ccccc2N1C(=O)c1ccc(Br)cc1 (configuration not stated),n,n,n,n,n,n,x
O=C(Cn1nnc(-c2ccccc2NC(=O)c2ccco2)n1)Nc1ccccc1,n,n,n,n,n,6.9,x
Cc1ccc(NNc2c(C)nc3ccccc3nc2=O)cc1,n,149,n,n,n,n,n
Cc1ccc(NC(=O)Cn2c(O)c(N=NC(=O)c3cc4ccccc4cc3O)c3ccccc32)cc1,x,51,n,n,n,n,n
O=C(CSc1nnc(-c2ccco2)c(-c2ccco2)n1)c1ccccc1,u,69,x,x,n,n,n
CC1=CC2=NC(=O)/C(=C\c3cccn3CCOc3ccccc3C)C(=N)N2O1,n,n,n,n,n,n,x
CCc1ccccc1Oc1ccc(S(=O)(=O)N2CCN(C)CC2)cn1,n,x,x,x,x,n,x
O=C(CSc1ncnc2c1oc1ccccc12)Nc1cccc(Cl)c1,n,51,n,n,n,n,n
CCC(Oc1ccccc1)C(=O)Nc1ccc(C)c(S(=O)(=O)N2CCOCC2)c1 (configuration not stated),n,x,x,x,x,n,x
N=C1/C(=C\c2ccc(-c3cccc(C(=O)O)c3)o2)C(=O)N=C2SC=C(c3ccccc3)N12,n,64,n,n,n,n,+
NC(=O)Cc1ccc(C(=O)c2ccccc2F)s1,n,n,n,n,n,n,x
CCOC(=O)c1c(C)[nH]c(C)c1C(=O)COC(=O)Cc1ccc(OC)c(OC)c1,x,x,x,x,x,n,x
Cc1nc2cc(N3CCCCC3)c(NC(=O)c3ccncc3)cc2c(=O)n1Cc1ccc(Cl)cc1,n,67,n,n,n,x,n
CCNC(=O)/C(C#N)=C/c1c(N2CCCCCC2)nc2c(C)cccn2c1=O,n,x,x,x,n,n,x
Cc1ccc(O)c(C(=O)c2cnn(C(=O)Cc3csc(C)n3)c2)c1,x,74,n,n,n,n,+
CN(C(=O)c1cccc(NC(=O)Cc2ccc(NC(=O)C3CCN(C(=O)c4ccccc4)CC3)cc2)c1)C1CCCC1,x,x,x,x,x,n,x
CC(=O)NC1C(OCc2ccccc2)OC2COC(c3ccccc3)OC2C1OCC(=O)O (configuration not stated),n,n,n,n,n,n,x
Cc1ccc(C)c(NC(=O)Cn2nc(-c3ccccc3)nc2-c2ccccc2)c1,n,59,n,n,n,x,n
S=c1[nH]nc(-c2ccco2)n1/N=C/c1ccc(Cl)c(Cl)c1,n,n,n,n,n,n,x
SMILES,RanGTP-Imp inh,Hck Nef HTS,Runt-CBFb FRET,Runt-SMMHC FRET,pCIP destab,Pemphigus Ab inh,Hck Nef conf
COc1ccccc1OCCOc1ccc(/C=C2/C(=N)N3OC(C)=CC3=NC2=O)cc1OC,n,89,n,n,n,n,+
CC1=C(C(=O)OC2CCCCC2)C(c2ccc(N(C)C)cc2)NC(=O)N1 (configuration not stated),n,x,x,x,n,n,x
CCOC(=O)c1cc2c(=O)n3ccccc3nc2n(CC(C)C)c1=NC(=O)c1ccco1,141,105,n,60,n,n,n
NC(=O)CC(NC(=O)Cc1ccc(Br)cc1)c1ccc(NCCc2ccc(F)cc2)c([N+](=O)[O-])c1 (configuration not stated),n,50,n,n,n,n,n
O=C(CSc1nncn1-c1ccccc1)c1c[nH]c2ccccc12,n,n,n,n,n,n,x
C[C@H](NC(=O)c1[nH]cnc1C(=O)Nc1ccc(CNC(=O)OC(C)(C)C)cc1)C(=O)OC(C)(C)C,n,57,n,n,n,n,n
CCC(OC(C)=O)c1cc2c(cc1[N+](=O)[O-])OCCO2 (configuration not stated),n,n,n,n,n,n,x
CCNC(=O)N(C)C[C@H]1N[C@@](C)(C(=O)OC)[C@H]2C(=O)N(C)C(=O)[C@@H]12,x,x,x,x,x,n,x
Cc1ccc(NC(=O)Nc2sc(=S)n(C)c2C)cc1,n,92,n,n,n,x,n
COc1ccc(C(=O)Oc2cccc3cccnc23)cc1[N+](=O)[O-],n,n,n,n,n,n,x
CC(C)n1cnc2c(Nc3cccc(Cl)c3)nc(NCCCO)nc21,n,96,n,n,n,x,+
CC(C)c1ccc(S(=O)(=O)c2cc3cc(Br)ccc3oc2=O)cc1,n,n,n,n,n,n,x
O=c1cc(N2CCOCC2)[nH]c(=O)n1-c1ccc(Cl)cc1,n,n,n,n,n,n,x
CCCC(=O)Nc1ccc(Cl)c(NC(=O)c2cccc(OC)c2)c1,u,60,n,n,n,n,n
Cc1nccc(-c2sc(-c3cccs3)nc2C)n1,n,86,n,n,n,n,n
COc1ccccc1NC(=O)Cn1c(O)c(N=NC(=O)c2ccccc2O)c2ccccc21,n,91,n,n,n,n,n
O=C(O)c1cc(-c2ccco2)nn1-c1cccc(Cl)c1,n,52,n,n,n,x,n
CC1CCC(NC(=O)CSc2nnc(-c3cccnc3)o2)CC1 (configuration not stated),x,x,x,x,x,n,x
CC(=O)NCCc1ccc(C(=O)COC(=O)c2cccs2)cc1,x,x,x,x,x,n,x
O=c1oc(-c2cccs2)nc2scc(-c3cccs3)c12,n,n,n,n,n,n,x
Cc1cccn2c(=O)c3cc(C(=O)NCc4ccco4)c(=N)n(CCOCCO)c3nc12,155,75,x,x,x,n,n
CCOc1ccc(/C=N/NC(=O)c2cc(-c3ccco3)nc3ccccc23)cc1,n,n,n,n,n,n,x
Cc1cccc(C(=O)N2CCCC(N3CCN(c4ccccc4)CC3)C2)n1 (configuration not stated),n,x,x,x,n,n,x

# Bioassay records from PubChem BioAssay.
